MrgX1 antagonist: antagonists of human MrgX1 receptor, primary screen, HEK293 cells, Fluo-4 calcium flux; BAM8-22 antagonism; active compounds read low; AID 588676, 2011; Mas-related G-protein coupled receptor member X1 (Homo sapiens), Q96LB2; B-score at 10 µM; 310,000 compounds, 1.3% hits;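 active = calcium-response B-score plate-corrected more than 3 library SD below zero, starting fluorescence within 5 deviations, no agonist response on first addition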;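 also: peak minus trough fluorescence over baseline after final BAM8-22 challenge near maximal dose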
Target sequence (Q96LB2 whole entry, looked up): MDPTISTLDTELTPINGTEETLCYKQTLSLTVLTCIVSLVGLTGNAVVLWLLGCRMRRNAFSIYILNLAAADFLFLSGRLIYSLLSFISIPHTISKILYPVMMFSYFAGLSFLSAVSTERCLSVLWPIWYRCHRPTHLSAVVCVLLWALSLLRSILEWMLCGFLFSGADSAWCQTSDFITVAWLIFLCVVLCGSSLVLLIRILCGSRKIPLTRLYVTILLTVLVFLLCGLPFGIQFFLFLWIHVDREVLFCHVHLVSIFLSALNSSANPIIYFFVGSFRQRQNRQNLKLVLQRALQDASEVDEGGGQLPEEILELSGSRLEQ
MrgX1 ag: agonists of human MrgX1 receptor, primary screen, HEK293 cells, Fluo-4 calcium flux; Mas-related G-protein coupled receptor member X1 (Homo sapiens), Q96LB2; Fluo-4 calcium fluorescence, agonist mode; active compounds read high; B-score at 10 µM; 310,000 compounds, 0.44% hits;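 active = calcium response B-score plate-corrected fluorescence ratio at least 3 library SD, with starting fluorescence B-score inside 5 SD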
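System – MrgX1-expressing HEK293 cells · Incubation – cells plated overnight, dye loaded 0.5 h 37 °C, 0.5 h room temperature · Technique – kinetic Fluo-4 NW fluorescence of intracellular calcium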
RGS4 pot: RGS4 potentiators or activators, primary screen, cell-based, HEK293 M3R inducible RGS4, calcium flux; carbachol calcium flux Fluo4; active compounds read low; B-score at 10 µM; 310,000 compounds, 0.92% hits; AID 463111, 2010;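 active = B-score of the integrated calcium signal more than 4 SD below the library mean, with starting fluorescence not abnormally high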;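 also: negative B-score means reduced calcium response which marks RGS4 activation or potentiation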
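Assay system: HEK293 FlpIn-TREx cells, stable M3R, doxycycline-inducible RGS4 / Probe or stimulus: carbachol, ECmax concentration / Times: overnight RGS4 induction, 30 min dye load 37 °C, 20 min compound RT / Signal: kinetic calcium fluorescence imaging with Fluo4-AM dye, 2 µM / Measure: Agonist-evoked peak-minus-minimum fluorescence over baseline, integrated ratio, B score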
RGS4 inh: RGS4 inhibitors, primary screen, cell-based, HEK293 M3R inducible RGS4, calcium flux; Regulator of G-protein signaling 4 (Homo sapiens), P49798; Fluo-4 calcium flux; active compounds read high; triggered by carbachol at its EC20; B-score at 10 µM; 310,000 compounds, 0.45% hits;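 active = B-score, a plate-corrected calcium signal, over three deviations above library mean, with baseline fluorescence within five deviations of library mean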;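 also: RGS4 expression induced by doxycycline in cells with stable M3 receptor; B-score is computed from the integrated fluorescence ratio over baseline after carbachol; higher B-score means a larger calcium signal and so more RGS4 inhibition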
Target sequence (P49798 whole entry, looked up): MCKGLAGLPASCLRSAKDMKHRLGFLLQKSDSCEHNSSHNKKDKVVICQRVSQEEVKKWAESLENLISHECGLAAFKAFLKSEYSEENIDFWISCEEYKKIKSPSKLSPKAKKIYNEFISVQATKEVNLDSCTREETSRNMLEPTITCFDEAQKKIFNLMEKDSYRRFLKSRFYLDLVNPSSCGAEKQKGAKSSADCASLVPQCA
MrgX1 PAM: positive allosteric modulators of MrgX1, primary screen, HEK293 cells, Fluo-4 calcium flux; AID 588675, 2011; 310,000 compounds, 0.63% hits; FDSS; active compounds read high; B-score at 10 µM;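 active = plate-corrected calcium response at least 3 library SD above typical, normal starting fluorescence, not activating the receptor alone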;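 also: compound read alongside a low EC10 to EC30 dose of BAM8-22 agonist; peak minus trough fluorescence over baseline measured at the second addition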
RGS4 act valid: reduced carbachol calcium response, RGS4-induced M3R cells, confirmation, RGS4 activator project, cell-based, HEK293 M3R/RGS4 inducible, calcium flux, duplicate; shares compounds with RGS4 pot; carbachol calcium flux Fluo4; inhibition, % at 10 µM; 1,100 compounds, 89% hits; AID 602282, 2012;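 active = inhibition above 3 SD of the buffer control wells, cut at about 41% in these data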;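 also: signal is the integrated peak-minus-minimum Fluo4 fluorescence over baseline ratio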
RGS4 act ctr: counter-screen for RGS4 activators: effect in non-induced cells | shares compounds with RGS4 pot | HEK293 M3R non-induced RGS4, Fluo4 calcium flux; after carbachol challenge at its EC90 | inhibition, % at 10 µM | 1,100 compounds, 82% hits | AID 602283;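 active = inhibition exceeding 3 SD of buffer-only control wells, cut at about 26% in these data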;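 also: percent drop in integrated peak-minus-baseline over baseline Fluo4 ratio after carbachol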
Numbers stand for hits. Rows were chosen to be rich in hits. Some 3.5% of all compounds tested hit in one or more screens of this group.

For COc1ccccc1OCC(=O)Nc1cccc(-c2nnc(-c3ccco3)o2)c1 the results were MrgX1 antagonist inactive, MrgX1 ag inactive, RGS4 pot -8.1, RGS4 inh inactive, MrgX1 PAM inactive, RGS4 act valid 78 and RGS4 act ctr 28.
For O=C(N[C@@H](Cc1ccccc1)C(=O)NCc1ccc(F)cc1)C1CCNCC1 the results were MrgX1 antagonist inactive, MrgX1 ag inactive, RGS4 pot inactive, RGS4 inh inactive and MrgX1 PAM inactive.
`CSc1ccc(CN2CCN(C3CCCC3)C(CCO)C2)cc1` (stereo unspecified) gave MrgX1 antagonist inactive, MrgX1 ag inactive, RGS4 pot -8.9, RGS4 inh inactive, MrgX1 PAM inactive, RGS4 act valid 88 and RGS4 act ctr 60.
For N#Cc1ccccc1Sc1ccccc1C(=O)NCC(c1ccco1)N1CCCC1 (stereo unspecified) the results were MrgX1 antagonist inactive, MrgX1 ag inactive, RGS4 pot -7.9, RGS4 inh inactive, MrgX1 PAM inactive, RGS4 act valid 65 and RGS4 act ctr 29.
Screening CN1C(=O)[C@@H]2[C@H](C1=O)[C@@H]1C(=O)Nc3ccccc3C(=O)N1[C@@H]2c1cccc(Br)c1 returned MrgX1 antagonist inactive, MrgX1 ag inactive, RGS4 pot inactive, RGS4 inh inactive and MrgX1 PAM inactive.
For Cc1cc2ncn(C(=O)c3c(-c4ccccc4Cl)noc3C)c2cc1C the results were MrgX1 antagonist inactive, MrgX1 ag inactive, RGS4 pot -11, RGS4 inh inactive, MrgX1 PAM inactive, RGS4 act valid 94 and RGS4 act ctr 79.
`CCOc1ccc2[nH]c3c(N4CCc5ccccc5C4)ncnc3c2c1` gave MrgX1 antagonist inactive, MrgX1 ag inactive, RGS4 pot -8.5, RGS4 inh inactive, MrgX1 PAM inactive, RGS4 act valid 94 and RGS4 act ctr 72.
For CCc1nnc(NC(=O)c2sc3nc4cc(C)ccc4cc3c2N)s1 the results were MrgX1 antagonist inactive, MrgX1 ag inactive, RGS4 pot -8.8, RGS4 inh inactive, MrgX1 PAM inactive, RGS4 act valid 72 and RGS4 act ctr 32.
For COc1cc(C(=O)Nc2ccc3c(c2)N(C(=O)CCN(C)C)c2ccccc2CC3)cc(OC)c1OC the results were MrgX1 antagonist inactive, MrgX1 ag inactive, RGS4 pot -12, RGS4 inh inactive, MrgX1 PAM inactive, RGS4 act valid 92 and RGS4 act ctr 79.
For CCCCn1c2ccccc2c2nnc(SCCN3CCCCC3)nc21 the results were RGS4 pot -8.5, RGS4 inh inactive, RGS4 act valid 92 and RGS4 act ctr 78.
Screening O=[N+]([O-])CC(c1ccccc1)c1c[nH]c2ccccc12 (stereo unspecified) returned MrgX1 antagonist inactive, MrgX1 ag inactive, RGS4 pot inactive, RGS4 inh inactive and MrgX1 PAM inactive.
`CCOCCN1CCN(C2c3ccccc3CSc3ccccc32)CC1` (stereo unspecified) gave MrgX1 antagonist inactive, MrgX1 ag inactive, RGS4 pot -13, RGS4 inh inactive, MrgX1 PAM inactive, RGS4 act valid 92 and RGS4 act ctr 90.
Screening O=C(NCc1ccc2c(c1)OCO2)c1ccc2c(c1)N(Cc1c(F)cccc1Cl)C(=O)CS2 returned MrgX1 antagonist inactive, MrgX1 ag inactive, RGS4 pot -7.74, RGS4 inh inactive, MrgX1 PAM inactive, RGS4 act valid 93.0 and RGS4 act ctr 59.8.
For COc1ccc(N2C(=O)CC(N(CCc3ccccc3)C(=O)c3ccccc3)C2=O)cc1 (stereo unspecified) the results were MrgX1 antagonist inactive, MrgX1 ag inactive, RGS4 pot -11, RGS4 inh inactive, MrgX1 PAM inactive, RGS4 act valid inactive and RGS4 act ctr inactive.
For O=S(=O)(Nc1ccc(Cl)cc1)c1ccc(N2CCOCC2)c(NC(=S)NC2CC2)c1 the results were MrgX1 antagonist inactive, MrgX1 ag inactive, RGS4 pot -12, RGS4 inh inactive, MrgX1 PAM inactive, RGS4 act valid inactive and RGS4 act ctr inactive.
For CC(NS(=O)(=O)OCC(Cl)(Cl)Cl)c1ccc(C(C)(C)C)cc1 (stereo unspecified) the results were MrgX1 antagonist inactive, MrgX1 ag inactive, RGS4 pot -8, RGS4 inh inactive, MrgX1 PAM inactive, RGS4 act valid 91 and RGS4 act ctr 94.
`COc1cccc(NC(=O)CN(C)C(=O)CSc2ncnc3sc(C)c(C)c23)c1` gave MrgX1 antagonist inactive, MrgX1 ag inactive, RGS4 pot inactive, RGS4 inh inactive and MrgX1 PAM inactive.
Screening CCNc1nc(NC(C)(C)C)nc(N2CCCCC2)n1 returned MrgX1 antagonist inactive, MrgX1 ag inactive, RGS4 pot -7.9, RGS4 inh inactive, MrgX1 PAM inactive, RGS4 act valid 94 and RGS4 act ctr 93.
CCC(NC(=O)COc1cc2c(c3oc(=O)c(C)c(C)c13)CCC(C)(C)O2)C(=O)O (stereo unspecified) was read as MrgX1 antagonist inactive, MrgX1 ag inactive, RGS4 pot inactive, RGS4 inh inactive and MrgX1 PAM inactive.
`CN(Cc1ccc(F)cc1)C(=O)c1cccc(S(=O)(=O)N2CCN(c3ccc(F)cc3)CC2)c1` gave MrgX1 antagonist inactive, MrgX1 ag inactive, RGS4 pot -7.6, RGS4 inh inactive, MrgX1 PAM inactive, RGS4 act valid 40 and RGS4 act ctr 84.
O=C1S/C(=C\c2ccc(N3CCOCC3)o2)C(=O)N1Cc1ccc(F)cc1 was read as MrgX1 antagonist inactive, MrgX1 ag inactive and MrgX1 PAM inactive.
`Cc1cc(-c2nc3ncccc3o2)ccc1NC(=S)NC(=O)C(C)C` gave MrgX1 antagonist inactive, MrgX1 ag inactive, RGS4 pot inactive, RGS4 inh inactive and MrgX1 PAM inactive.
`COc1ccccc1N1CCN(S(=O)(=O)c2c(C(=O)N3CCOCC3)c(C)n(C)c2C)CC1` gave MrgX1 antagonist inactive, MrgX1 ag inactive, RGS4 pot inactive, RGS4 inh inactive and MrgX1 PAM inactive.
For O=C(Nc1nnc(-c2ccc3c(c2)CCCC3)o1)c1ccccc1Cl the results were MrgX1 antagonist inactive, MrgX1 ag inactive, RGS4 pot inactive, RGS4 inh inactive and MrgX1 PAM inactive.
`CN(C)c1ccc(N2C(=NC(=O)COc3ccccc3)SC3CS(=O)(=O)CC32)cc1` (stereo unspecified) gave MrgX1 antagonist inactive, MrgX1 ag inactive, RGS4 pot inactive, RGS4 inh inactive and MrgX1 PAM inactive.
